Source: ChEMBL document CHEMBL4152256, “Structure-activity relationship of new antimalarial 1-aryl-3-susbtituted propanol derivatives: Synthesis, preliminary toxicity profiling, parasite life cycle stage studies, target exploration, and targeted delivery” (Eur J Med Chem, 2018)
pIC50, pKd: −log10 of the molar value. Calls of active or inactive are those of the source. The rule behind the calls is not given here.

Tests used:
[1] = target: T1, HSP90 (Plasmodium falciparum 3D7) (UniProt Q8IL32); assay: Binding affinity to Plasmodium falciparum HSP90 nucleotide binding domain at 0.5 mM by SYPRO orange dye based DSF analysis
T1 sequence (whole entry): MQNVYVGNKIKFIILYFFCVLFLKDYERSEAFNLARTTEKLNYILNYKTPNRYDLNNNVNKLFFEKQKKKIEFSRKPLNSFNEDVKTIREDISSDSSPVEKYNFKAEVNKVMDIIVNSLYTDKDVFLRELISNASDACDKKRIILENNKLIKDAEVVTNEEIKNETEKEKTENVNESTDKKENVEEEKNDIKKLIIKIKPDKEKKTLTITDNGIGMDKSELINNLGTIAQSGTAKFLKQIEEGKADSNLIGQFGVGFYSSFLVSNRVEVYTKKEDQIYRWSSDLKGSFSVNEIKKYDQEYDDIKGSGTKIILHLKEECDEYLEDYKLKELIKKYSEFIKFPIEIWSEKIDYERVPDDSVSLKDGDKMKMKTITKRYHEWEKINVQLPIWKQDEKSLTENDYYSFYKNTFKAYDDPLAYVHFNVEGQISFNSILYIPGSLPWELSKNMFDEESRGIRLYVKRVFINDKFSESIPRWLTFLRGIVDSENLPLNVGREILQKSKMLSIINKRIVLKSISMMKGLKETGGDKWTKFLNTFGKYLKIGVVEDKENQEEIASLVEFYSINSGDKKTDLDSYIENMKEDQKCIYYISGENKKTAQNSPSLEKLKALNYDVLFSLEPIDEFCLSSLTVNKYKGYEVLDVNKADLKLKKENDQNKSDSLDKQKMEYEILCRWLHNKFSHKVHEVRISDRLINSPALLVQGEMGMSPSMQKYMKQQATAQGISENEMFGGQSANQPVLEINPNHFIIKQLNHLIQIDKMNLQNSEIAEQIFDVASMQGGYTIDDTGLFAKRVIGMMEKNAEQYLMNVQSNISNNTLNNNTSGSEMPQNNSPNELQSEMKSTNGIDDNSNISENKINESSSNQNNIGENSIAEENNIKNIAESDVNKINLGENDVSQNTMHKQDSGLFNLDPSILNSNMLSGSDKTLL
How it was run: (§1)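 Recombinant P. falciparum Hsp90 or GRP94 nucleotide-binding domain (0.05–0.2 mg/mL, optimized per protein) in 25 mM HEPES pH 7.5, 250 mM NaCl. Compound final concentration was 0.5 mM, with SYPRO Orange at 1:1000. Samples were heated from 18 to 90 °C at 1 °C/min. Tm was taken as the Boltzmann-fit inflection point. ΔTm = Tm with ligand minus Tm without, and shifts beyond ±1 °C were counted significant.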

[2] = test system: Plasmodium falciparum; assay: Binding affinity to Plasmodium falciparum GRP94 nucleotide binding domain at 0.5 mM by SYPRO orange dye based DSF analysis; how it was run: as §1
[3] = target: T2, HSP90 (Plasmodium falciparum 3D7, UniProt Q8IL32); assay: (§2) Binding affinity to Plasmodium falciparum HSP90 nucleotide binding domain by SPR analysis
T2 sequence (Q8IL32 whole entry): T1 sequence (whole entry)
How it was run: (§3)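 Purified PfHsp90 and PfGRP94 nucleotide-binding domains were amine-coupled to a CM5 chip (3000 and 7000 RU, respectively), with a blank reference surface. Seven compound concentrations (0.4 nM–1 mM) were injected in triplicate at 30 µL/min, 25 °C, in random order. Running buffer: 10 mM HEPES pH 7.4, 150 mM NaCl, 0.005% P20, 1% DMSO, 2 mM MgCl2. Kd came from double-referenced sensorgrams.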

[4] = (§4) Binding affinity to Plasmodium falciparum GRP94 nucleotide binding domain by SPR analysis; how it was run: as §3
[5] = test system: Plasmodium falciparum; assay: Antiplasmodial activity against multidrug-resistant Plasmodium falciparum FCR-3 by [3H]-hypoxanthine incorporation assay; assay type: functional, organism-based, FCR-3/Gambia
How it was run: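 Blood-stage P. falciparum 3D7 and FCR-3 were tested by a modified [3H]-hypoxanthine incorporation assay. Chloroquine was the reference in all runs.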

[6] = Cytotoxicity against human HepG2A16 cells by MTT assay; assay type: cell-based
How it was run: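 MTT viability assay on HepG2-A16 cells, giving CC50 values.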

[7] = Selectivity index, ratio of CC50 for human HepG2A16 cells by MTT assay to IC50 for multidrug-resistant Plasmodium falciparum FCR-3; assay type: toxicity
How it was run: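 HepG2-A16 human hepatoma cells were tested by MTT viability assay to give CC50. Blood-stage activity was measured against the multidrug-resistant P. falciparum FCR-3 strain by [3H]-hypoxanthine incorporation to give IC50. SI = CC50 HepG2 / FCR-3 IC50.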

[8] = test system: Plasmodium berghei; assay: Antiplasmodial activity against GFP-fused Plasmodium berghei sporozoites infected in human HepG2A16 cells treated simultaneously with infection by fluorescence microscopic analysis; assay type: functional, organism-based; conditions: Plasmodium berghei, HepG2A16; read-out: IC50
How it was run: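 HepG2-A16 cells (3 × 10^4/well, collagen-coated) infected with PbGFP sporozoites (5 × 10^3 to 1 × 10^4/well) and treated at the same time. Top concentration 10 µg/mL in DMEM, seven serial dilutions. Medium and compound renewed at 3 h and every 24 h. After 40 h at 37 °C: methanol fixation, anti-Plasmodium Hsp70 immunolabeling, Alexa 594 secondary, DAPI; high-content imaging.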

[9] = test system: Plasmodium falciparum; assay: Antiplasmodial activity against Plasmodium falciparum FCR-3 sporozoites infected in human primary hepatocytes treated simultaneously with infection by DAPI staining based HCS analysis; assay type: functional, organism-based, FCR-3/Gambia; conditions: Plasmodium falciparum, FCR-3/Gambia; read-out: IC50
[10] = Cytotoxicity against human primary hepatocytes after 48 hrs by MTT assay; assay type: cell-based, Hepatocyte
How it was run: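 Primary human hepatocytes seeded at 2 × 10^5/well and grown 24 h at 37 °C, 5% CO2. Compound dilutions added in triplicate for 48 h. MTT (2 mg/mL) added for 4 h, then DMSO for 20 min; absorbance read at 550 nm. Untreated and diluent controls included; CC50 calculated.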

[11] = Selectivity index, ratio of CC50 for human HepG2A16 cells to IC50 for GFP-fused Plasmodium berghei sporozoites infected in human HepG2A16 cells; assay type: toxicity, cell-based; conditions: read-out: Ratio CC50/IC50
How it was run: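 HepG2-A16 cells were grown at 3 × 10^4 per well on collagen and infected with GFP P. berghei sporozoites (5 × 10^3 to 1 × 10^4 per well) from A. stephensi salivary glands. Compounds were added at infection, from 10 µg/mL top plus seven serial dilutions, and refreshed at 3 h and then every 24 h. After 40 h at 37 °C, EEFs were methanol-fixed, anti-Hsp70 immunolabelled and counted by high-content imaging. SI = HepG2 CC50 / liver-stage IC50.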

[12] = Selectivity index, ratio of CC50 for human primary hepatocytes to IC50 for Plasmodium falciparum FCR-3 sporozoites infected in human primary hepatocytes; assay type: toxicity, cell-based; conditions: read-out: Ratio CC50/IC50
How it was run: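 Primary human hepatocytes were plated at 8 × 10^4 per well on collagen and infected with P. falciparum sporozoites (2.5 × 10^4 per well). Compounds were given at infection from 10 µg/mL plus seven dilutions, refreshed every 24 h, for 8 days. EEFs were read by Hsp70 immunostaining. […] Two independent experiments were run.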

[13] = test system: Plasmodium berghei; assay: Antiplasmodial activity against GFP-fused Plasmodium berghei in Anopheles stephensi mosquitoes feeded on blood from infected mouse at 100 mg/kg, ip pretreated for 1.5 hrs followed by blood feeding of mosquito assessed as reduction in infection of mosquito and measured at 8 days post mosquitoes infection by fluorescence microscopic method relative to control; assay type: functional; parameters: scale not given: the % may be the effect or the level left
How it was run: (§5)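 Mice (two per group) infected ip with 200 µL PbGFP-infected RBCs (3000 parasites/µL); gametocytes checked at day 4. Compound given ip at 100 mg/kg in DMSO 1.5 h before A. stephensi fed 1 h on mice at 1% gametocytaemia. Untreated and DMSO-treated mice as controls. After 8 days, 30 mosquitoes per group dissected; midgut oocysts counted by fluorescence microscopy; inhibition relative to control oocyst numbers (100%).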

[14] = test system: Plasmodium berghei; assay: Antiplasmodial activity against GFP-fused Plasmodium berghei in Anopheles stephensi mosquitoes feeded on blood from infected mouse at 100 mg/kg, ip pretreated for 1.5 hrs followed by blood feeding of mosquito assessed as reduction in number of oocysts in mosquito midgut and measured at 8 days post mosquitoes infection by fluorescence microscopic method relative to control; assay type: functional; parameters: scale not given: the % may be the effect or the level left; how it was run: as §5
[15] = target: T1, HSP90 (Plasmodium falciparum 3D7); assay: as §2; how it was run: as §3
[16] = test system: Plasmodium falciparum; assay: as §4; how it was run: as §3
[17] = test system: Plasmodium berghei; assay: Antiplasmodial activity against Plasmodium berghei ANKA infected in mouse assessed as mouse survival time at 3 mg/kg/day, po for 4 consecutive days starting from 2 hrs post infection by MSF assay; assay type: functional
How it was run: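 Swiss male mice (20 ± 2 g) infected i.p. with 10^7 P. berghei ANKA parasitized cells in 0.1 mL 0.9% saline (day 0). Oral dosing began 2 h post-infection and continued daily on days 0–3, five mice per batch. Test drugs were given at 50 mg/kg/day in water:DMSO and chloroquine diphosphate at 3 mg/kg/day; a vehicle control was included. Survival was checked daily, and parasitemia was read on day 4 by modified MSF assay.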

[18] = test system: Plasmodium falciparum; assay: Antiplasmodial activity against multidrug-resistant Plasmodium falciparum C235 after 72 hrs by MSF assay; assay type: functional, organism-based; conditions: C235, 72 h
How it was run: (§6)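 D6 and C235 strains from the Walter Reed Army Institute of Research were tested by the Malaria SYBR Green-I fluorescence assay.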

[19] = test system: Plasmodium falciparum; assay: Antiplasmodial activity against Plasmodium falciparum D6 after 72 hrs by MSF assay; assay type: functional, organism-based; conditions: D6, 72 h; how it was run: as §6
[20] = Selectivity index, ratio of GI50 for African green monkey vero cells to IC50 for multidrug-resistant Plasmodium falciparum FCR-3; assay type: toxicity; conditions: read-out: Selectivity Index
[21] = test system: Plasmodium berghei; assay: Antiplasmodial activity against Plasmodium berghei ANKA infected in Swiss mouse assessed as reduction in parasitemia at 50 mg/kg/day, po for 4 consecutive days by Giemsa staining based assay relative to control; assay type: functional; parameters: scale not given: the % may be the effect or the level left
[22] = test system: Plasmodium berghei; assay: Antiplasmodial activity against Plasmodium berghei ANKA infected in mouse assessed as inhibition of parasitemia at 50 mg/kg/day, po for 4 consecutive days starting from 2 hrs post infection by MSF assay relative to control; assay type: functional
How it was run: (§7)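 Swiss male mice (20 ± 2 g) infected ip with 10^7 P. berghei ANKA parasitized cells (day 0). Five per group dosed orally 2 h after infection and daily on days 0–3. Test compounds at 50 mg/kg/day in water:DMSO; chloroquine diphosphate at 3 mg/kg/day; vehicle controls. Parasitemia measured on day 4 by MSF assay; survival checked daily.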

[23] = test system: Plasmodium berghei; assay: Antiplasmodial activity against Plasmodium berghei ANKA infected in mouse assessed as inhibition of parasitemia at 3 mg/kg/day, po for 4 consecutive days starting from 2 hrs post infection by MSF assay relative to control; assay type: functional; how it was run: as §7
[24] = Drug encapsulation in liposomes assessed as encapsulation efficiency in citrate/phosphate buffered measured after ultracentrifugation using compound addition to preformed liposomes by UV/Vis spectroscopy relative to untreated control; assay type: physicochemical; conditions: artificial membrane
How it was run: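 Compound loaded into DSPC:cholesterol:DSPE-PEG2000-Mal:DOPE-Rho (84.5:10:5:0.5) liposomes using a citrate (pH 4.0)/PBS pH gradient. Drug measured by UV/vis after SDS disruption at each step: citrate liposomes, after buffer exchange to PBS (chloroquine added to preformed liposomes here), and after ultracentrifugation. Encapsulation efficiency = % of drug that is encapsulated out of total drug in the sample.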

[25] = Plasmodium falciparum, FCR-3/Gambia, 3 h

SMILES | Activity [1] | Activity [2] | CC50 ([6]; HepG2A16 cells) [µM] | pIC50 [8] | pIC50 [9] | CC50 at 48 h [10] [µM] | selectivity ratio [11] | selectivity ratio [12] | further results
CC(C)NCC(O)Cn1c2ccc(Cl)cc2c2cc(Cl)ccc21 (stereo unspecified) | inactive | inactive | – | – | – | – | – | – | pKd [3]: 8.15; pKd [4]: 2.35
O=[N+]([O-])c1ccc(N2CCC(NCCC(O)c3ccc(F)cc3)CC2)c(C(F)(F)F)c1 (stereo unspecified) | inactive | inactive | 10.4 | 4.74 | 5.77 | 19.5 | 0.6 | 11.4 | pIC50 [5, 25]: 6.32; selectivity ratio ([7]; HepG2A16 cells, read-out: Ratio CC50/IC50): 22; Activity [13]: 24%; Activity [14]: 70%; Activity [15]: inactive; Activity [16]: inactive
CCN(CC)CCCC(C)Nc1ccnc2cc(Cl)ccc12 (stereo unspecified) [CHLOROQUINE] | – | – | 137 | – | – | – | – | – | MSD [17]: 11 days
O=[N+]([O-])c1ccc(N2CCC(NCCC(O)c3ccc(F)c4ccccc34)CC2)c(C(F)(F)F)c1 (stereo in doubt; 8) | – | – | – | 4.92 | 5.75 | 13.1 | 0.5 | 7.3 | pIC50 [5]: 6.82; pIC50 [18]: 6.89; pIC50 [19]: 6.96; selectivity ratio [20]: 37; Activity [21]: 98%; CC50 [6]: 5.7 µM; Ratio CC50/IC50 [7]: 38; inhibition in vivo at 50 mg/kg/day [22]: 96.4%
CCN(CC)CCCC(C)Nc1ccnc2cc(Cl)ccc12.O=P(O)(O)O.O=P(O)(O)O (stereo unspecified) [CHLOROQUINE PHOSPHATE] | – | – | – | – | – | – | – | – | inhibition in vivo at 3 mg/kg/day [23]: 88.5%; Activity [24]: 95.8%
COc1cc(NC(C)CCCN)c2ncccc2c1 (stereo unspecified) [PRIMAQUINE] | – | – | 120 | 5.44 | 6.40 | 54 | 32.9 | 135 | pIC50 [5, 25]: 5.93
OC(CN1CCN(Cc2ccccc2)CC1)Cn1c2ccc(Cl)cc2c2cc(Cl)ccc21 (stereo unspecified) | inactive | inactive | – | – | – | – | – | – | pKd [3]: 7.57; pKd [4]: 7.77
